One data set addresses T1, Cytochrome P450 1A2 (Homo sapiens, UniProt P05177).
T1 sequence (P05177 whole entry): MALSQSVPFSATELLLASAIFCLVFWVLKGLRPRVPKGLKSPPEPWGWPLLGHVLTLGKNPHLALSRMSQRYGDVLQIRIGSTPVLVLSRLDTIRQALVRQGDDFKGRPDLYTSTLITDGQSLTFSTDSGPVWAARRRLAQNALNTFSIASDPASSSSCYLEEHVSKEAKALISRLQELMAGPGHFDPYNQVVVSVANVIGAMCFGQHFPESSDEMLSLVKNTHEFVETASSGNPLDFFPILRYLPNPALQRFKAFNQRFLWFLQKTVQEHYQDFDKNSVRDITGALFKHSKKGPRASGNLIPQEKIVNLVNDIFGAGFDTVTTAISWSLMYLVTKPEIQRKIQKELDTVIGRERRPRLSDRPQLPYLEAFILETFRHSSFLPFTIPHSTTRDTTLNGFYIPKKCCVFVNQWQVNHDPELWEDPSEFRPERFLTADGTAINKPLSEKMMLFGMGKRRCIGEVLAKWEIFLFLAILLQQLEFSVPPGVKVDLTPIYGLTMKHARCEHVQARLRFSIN
Nature of the data set: Inhibition of CYP1A2 (unknown origin). It is filed as ADME.

For data set [1], the system named is Rattus norvegicus. Nature of the data set: Toxicity in rat assessed as induction of organ coefficients changes at 100 mg/kg, po dosed once daily for 2 weeks. Particulars: in vivo, 336 h. Details: dose 100 mg/kg, route oral. The format is organism-based. Put shortly:
(§1)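 Subacute toxicity in rats: oral dosing once daily for 2 weeks at 50 mg/kg (medium) or 100 mg/kg (high). Behavior, body weight, food intake, organ coefficients and survival rate were monitored.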

Another data set deals with Plasma. The experiment in a line: Anticoagulant activity in citrated rabbit plasma assessed as drug concentration required to double plasma clotting time preincubated for 10 mins at 37 degC by coagulometry. The format is functional, Oryctolagus cuniculus. The method in brief: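 Test compound or DMSO added to citrated rabbit plasma (3.8% sodium citrate, 10:90 v/v) and preincubated 10 min at 37 °C. PT and aPTT clotting times measured on a coagulometer with commercial kits. Activity expressed as the concentration needed to double plasma clotting time (CT2, μM).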

In data set [2] the test system is Rattus norvegicus. The experiment in a line: Toxicity in rat assessed as induction of behavioral changes at 50 mg/kg, po dosed once daily for 2 weeks. The format is organism-based. Particulars: in vivo, 336 h. Details: dose 50 mg/kg, route oral. Put shortly:
as §1

The next data set has as its target Coagulation factor X (Homo sapiens, UniProt P00742). Nature of the data set: Inhibition of human factor 10a using N-Z-D-Arg-Gly-Arg-pNA, S-2765 chromogenic substrate.
Data set [3] is described as follows: Elimination half life in Beagle dog at 0.5 mg/kg, iv. The format is ADME, organism-based, Canis lupus familiaris. Further details: dose 0.5 mg/kg, route intravenous. Particulars: in vivo. The method in brief: (§2)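 Male dogs, three per group. Dosed orally at 1 mg/kg or by intravenous infusion at 0.5 mg/kg. Vehicle was 5% DMSO + 5% Tween-80 in 90% saline, or 10% DMSO + 10% Tween-80 + 80% PEG400 for the reference drug. Foreleg blood samples were quantified by LC-MS. Parameters came from noncompartmental analysis of mean plasma concentrations.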

The subject of data set [4] is Rattus norvegicus. Nature of the data set: Toxicity in rat assessed as induction of organ coefficients changes at 50 mg/kg, po dosed once daily for 2 weeks. The format is organism-based. Details: dose 50 mg/kg, route oral. Particulars: in vivo, 336 h. Put shortly: as §1
A short description of data set [5]: AUC (0 to infinity) in Sprague-Dawley rat at 3 mg/kg, iv. The format is ADME, organism-based. Details: time infinity, dose 3 mg/kg, route intravenous. Particulars: plasma. Put shortly:
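Male Sprague-Dawley rats, 200−220 g, four per group. Vehicle was 5% DMSO + 5% Tween-80 in 90% saline. The reference drug was given in 10% DMSO + 10% Tween-80 + 80% PEG400 (40% solution in saline). Serial retrobulbar vein samples were quantified by LC-MS. Parameters came from noncompartmental analysis of mean plasma concentrations.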

The next data set addresses T2, Cytochrome P450 2C8 (Homo sapiens, UniProt P10632).
T2 sequence (P10632 whole entry): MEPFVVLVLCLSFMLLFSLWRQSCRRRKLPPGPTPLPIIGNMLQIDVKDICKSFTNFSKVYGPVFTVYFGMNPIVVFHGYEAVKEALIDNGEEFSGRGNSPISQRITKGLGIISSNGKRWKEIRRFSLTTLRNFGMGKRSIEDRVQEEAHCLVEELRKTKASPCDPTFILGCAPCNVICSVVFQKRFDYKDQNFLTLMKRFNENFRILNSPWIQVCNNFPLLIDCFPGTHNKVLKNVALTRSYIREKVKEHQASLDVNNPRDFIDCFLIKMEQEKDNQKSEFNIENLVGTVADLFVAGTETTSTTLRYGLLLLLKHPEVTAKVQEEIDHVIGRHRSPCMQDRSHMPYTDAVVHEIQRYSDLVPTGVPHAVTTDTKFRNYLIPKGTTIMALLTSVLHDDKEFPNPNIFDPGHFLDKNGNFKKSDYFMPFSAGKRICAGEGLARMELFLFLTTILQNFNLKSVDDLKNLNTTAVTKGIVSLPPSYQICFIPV
The experiment in a line: Inhibition of CYP2C8 (unknown origin). The format is ADME.

Data set [6] can be described thus: Volume of distribution at steady state in Beagle dog at 0.5 mg/kg, iv. Particulars: in vivo, read-out: Vdss. Details: dose 0.5 mg/kg, route intravenous. The format is ADME, organism-based, Canis lupus familiaris. Put shortly:
as §2

The subject of data set [7] is Rattus norvegicus. Nature of the data set: Antithrombotic activity in rat model of arteriovenous shunt-induced thrombosis assessed as reduction in thrombus formation dosed orally 60 mins before shunt opening. Particulars: po.
The test system of a further data set is V79. The experiment in a line: Toxicity in Chinese hamster V79 cells by micronucleus Assay. The format is cell-based, Cricetulus griseus.
The target of the next data set is Cytochrome P450 2C19 (Homo sapiens, UniProt P33261). The experiment in a line: Inhibition of CYP2C19 (unknown origin). The format is ADME.
Sequence of Cytochrome P450 2C19 (P33261 whole entry): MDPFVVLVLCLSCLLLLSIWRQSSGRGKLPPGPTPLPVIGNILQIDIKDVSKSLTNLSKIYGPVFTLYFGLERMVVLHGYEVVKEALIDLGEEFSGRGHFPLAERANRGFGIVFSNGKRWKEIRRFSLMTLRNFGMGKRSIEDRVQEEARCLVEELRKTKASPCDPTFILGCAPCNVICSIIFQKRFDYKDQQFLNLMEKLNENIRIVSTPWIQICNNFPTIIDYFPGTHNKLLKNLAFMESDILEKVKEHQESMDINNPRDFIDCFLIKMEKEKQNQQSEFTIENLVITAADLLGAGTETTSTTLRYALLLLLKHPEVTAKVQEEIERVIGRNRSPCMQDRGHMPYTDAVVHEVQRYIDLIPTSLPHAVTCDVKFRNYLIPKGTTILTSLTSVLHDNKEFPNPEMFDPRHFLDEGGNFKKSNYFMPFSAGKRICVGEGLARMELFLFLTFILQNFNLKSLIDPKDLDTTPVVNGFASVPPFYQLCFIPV
For a further data set, the target named is Trypsin (Homo sapiens, UniProt P07477+P07478+P35030). Nature of the data set: Inhibition of human trypsin using N-Z-D-Arg-Gly-Arg-pNA, S-2765 chromogenic substrate. It is filed as protein assay. Put shortly:
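Human enzyme and inhibitor were premixed and preincubated, then the chromogenic substrate was added. Substrate levels: 300 μM S-2765 (FXa, trypsin); 200 μM S-2366 (FIIa); 2 mM S-2366 (FVIIa, FXIa). pNA release was monitored continuously at 405 nm for 20 min at 37 °C. IC50 was obtained by nonlinear regression.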

The subject of data set [8] is Rattus norvegicus. Nature of the data set: Toxicity in rat assessed as induction of body weight changes at 50 mg/kg, po dosed once daily for 2 weeks. Particulars: in vivo, 336 h. It is filed as organism-based. Further details: dose 50 mg/kg, route oral. Put shortly:
as §1

Each structure is given as a SMILES string.

Sequence of Coagulation factor X (P00742 41-179 limits assumed): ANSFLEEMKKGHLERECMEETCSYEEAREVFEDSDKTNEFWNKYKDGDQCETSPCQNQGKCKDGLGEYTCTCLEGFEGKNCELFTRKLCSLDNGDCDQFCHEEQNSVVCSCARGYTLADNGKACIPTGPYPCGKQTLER
Sequence of Coagulation factor X (P00742 235-488 limits assumed): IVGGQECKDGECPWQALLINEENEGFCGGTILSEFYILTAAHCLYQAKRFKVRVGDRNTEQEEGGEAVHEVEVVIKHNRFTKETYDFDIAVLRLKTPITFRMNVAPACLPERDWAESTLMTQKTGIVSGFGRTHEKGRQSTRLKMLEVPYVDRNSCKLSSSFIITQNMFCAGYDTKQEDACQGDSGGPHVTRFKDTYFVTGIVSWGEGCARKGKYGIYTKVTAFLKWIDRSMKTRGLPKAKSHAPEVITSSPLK

Broadly, the IC50 is the concentration at which inhibition is half-maximal. Read a high IC50 as a need for much substance. Usually half-life stands for how long it takes for the measured level to halve. A high value points to slow loss. For orientation: AUC(0-inf) means the area under the concentration-time curve extrapolated to infinity. Read a high AUC(0-inf) as more exposure. Usually ED50 stands for the dose that gives a 50% effect, or the effect in half of the subjects. `O=C(NC[C@@H]1OC(=O)N2c3ccc(N4CCOCC4=O)cc3OC[C@@H]12)c1ccc(Cl)s1`: the IC50 against Cytochrome P450 1A2 was more than 200 µM; on Coagulation factor X it was 3.41 nM; against Cytochrome P450 2C8, 99.7 µM; against Cytochrome P450 2C19 it was more than 200 µM; against Trypsin it was more than 100 µM. The Activity entry is “Non-toxic” with Rattus norvegicus [1]; 0.18 µM in the data set on Plasma; “Non-toxic” in the data set with Rattus norvegicus [2]; “Non-toxic” with Rattus norvegicus [4]; “Non-toxic” in the data set on V79; “Non-toxic” with Rattus norvegicus [8]. The same compound showed a half-life in [3] of 186 min. In addition, in [5], the AUC(0-inf) is 15300 ng·h/mL. Further, in data set [6], the Vd is 1.7 L/kg. Also, the ED50 in the data set on Rattus norvegicus [7] is 5.28 mg/kg.

Source of the values: ChEMBL document CHEMBL3351225, “Design, synthesis, and structure-activity and structure-pharmacokinetic relationship studies of novel [6,6,5] tricyclic fused oxazolidinones leading to the discovery of a potent, selective, and orally bioavailable FXa inhibitor” (J Med Chem, 2014).
